ChEMBL document CHEMBL1144537, “Synthesis of a non-cationic, water-soluble perylenetetracarboxylic diimide and its interactions with G-quadruplex-forming DNA” (Bioorg Med Chem, 2007)
Calls of active or inactive are those of the source. No cut-off for these calls is given here.

Experiments:
[1] = Binding affinity to 32 base containing human telomeric repeat G-rich ssDNA by fluorescence quenching assay
Outline: (§1)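 Ligand held at fixed 34–168 nM in 10 mM Tris–HCl (pH 8.0) with 100 mM KCl and 1 mM EDTA, then titrated with G-rich strand, C-rich complement, or duplex made by mixing both. Each addition mixed 2 min at 25 °C. Excitation 450 nm; quenching at 545 nm read. Kd fitted by nonlinear least squares to non-interacting-site mass-action model; triplicate titrations, mean ± SD.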

[2] = Binding affinity to 32 base containing complementary human telomeric repeat C-rich ssDNA by fluorescence quenching assay; outline: as §1
[3] = Binding affinity to double stranded human telomeric repeat by fluorescence quenching assay; outline: as §1
[4] = Binding affinity to human nuclease hypersensitive region of c-MYC gene NHE-27 by fluorescence quenching assay; outline: as §1
[5] = Binding affinity to complementary nuclease hypersensitive region of c-MYC gene NHE-27 by fluorescence quenching assay; parameters: species or system Homo sapiens; outline: as §1
[6] = Binding affinity to human double stranded nuclease hypersensitive region of c-MYC gene NHE-27 by fluorescence quenching assay; outline: as §1
Homo sapiens [7] = organism: Homo sapiens; assay: Induction of tetramer formation in human nuclease hypersensitive region of c-MYC gene NHE-27 G-rich ssDNA
Homo sapiens [8] = organism: Homo sapiens; assay: Induction of tetramer formation in human telomeric repeat 2HTR G-rich ssDNA
Homo sapiens [9] = organism: Homo sapiens; assay: Induction of dimer formation in human nuclease hypersensitive region of c-MYC gene NHE-27 G-rich ssDNA
Homo sapiens [10] = organism: Homo sapiens; assay: Induction of dimer formation in human telomeric repeat 2HTR G-rich ssDNA

Row | Kd [5] [nM] | Structure (SMILES) | Kd [1] [nM] | Kd [2] [nM] | Kd [3] [nM] | Kd [4] [nM] | Kd [6] [nM] | Activity (Homo sapiens [7]) | Activity (Homo sapiens [8]) | Activity (Homo sapiens [9]) | Activity (Homo sapiens [10])
1 | > 20000 | COCCOCCOCC(COCCOCCOC)N1C(=O)c2ccc3c4ccc5c6c(ccc(c7ccc(c2c37)C1=O)c64)C(=O)N(C(COCCOCCOC)COCCOCCOC)C5=O | > 20000 | > 20000 | > 20000 | 980 | 14800 | inactive | inactive | inactive | inactive
2 |  | O=C1c2ccc3c4ccc5c6c(ccc(c7ccc(c2c37)C(=O)N1CCN1CCCCC1)c64)C(=O)N(CCN1CCCCC1)C5=O | 3.4 | 10 | 30 | 5.5 | 6.6 | Active | Active | Active | Active
